Measured values from ChEMBL document CHEMBL1157638, “Fluorescent epigenetic small molecule induces expression of the tumor suppressor ras-association domain family 1A and inhibits human prostate xenograft” (J Med Chem, 2010).

Key:
Format in all cases: functional
T47D [1] = test: Growth inhibition of human T47D cells assessed as cell growth at 10 nM relative to untreated control; details: read-out: Activity
HOP-92 [2] = test: Growth inhibition of human HOP92 cells assessed as cell growth at 100 nM relative to untreated control; details: read-out: Activity
Method in brief: (§1)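 Run externally at the National Cancer Institute as a 59-cell-line panel screen, with concentrations up to 100 μM. Growth was scored relative to control, where negative growth or total cell kill was possible. Data are in the Supporting Information.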

NCI-H226 = test: Growth inhibition of human NCI-H226 cells assessed as cell growth at 100 nM relative to untreated control; details: read-out: Activity
NCI-H522 [3] = test: Growth inhibition of human NCI-H522 cells assessed as cell growth at 100 nM relative to untreated control; details: read-out: Activity
COLO 205 [4] = test: Growth inhibition of human COLO205 cells assessed as cell growth at 100 nM relative to untreated control; details: read-out: Activity; method in brief: as §1
Malme-3M [5] = test: Growth inhibition of human MALME-3M cells assessed as cell growth at 100 nM relative to untreated control; details: read-out: Activity
SK-MEL-28 = test: Growth inhibition of human SK-MEL-28 cells assessed as cell growth at 100 nM relative to untreated control; details: read-out: Activity
UACC-62 [6] = test: Growth inhibition of human UACC62 cells assessed as cell growth at 100 nM relative to untreated control; details: read-out: Activity
SN12C = test: Growth inhibition of human SN12C cells assessed as cell growth at 100 nM relative to untreated control; details: read-out: Activity
MCF7 [7] = test: Growth inhibition of human MCF7 cells assessed as cell growth at 100 nM relative to untreated control; details: read-out: Activity
[8] = Growth inhibition of human Hs 578T cells assessed as cell growth at 100 nM relative to untreated control; details: read-out: Activity
HOP-92 [9] = test: Growth inhibition of human HOP92 cells assessed as cell growth at 1 uM relative to untreated control; details: read-out: Activity; method in brief: as §1
COLO 205 [10] = test: Growth inhibition of human COLO205 cells assessed as cell growth at 1 nM relative to untreated control; details: read-out: Activity
SW-620 = test: Growth inhibition of human SW620 cells assessed as cell growth at 1 nM relative to untreated control; details: read-out: Activity
SF-539 = test: Growth inhibition of human SF539 cells assessed as cell growth at 1 nM relative to untreated control; details: read-out: Activity
SNB-19 = test: Growth inhibition of human SNB19 cells assessed as cell growth at 1 nM relative to untreated control; details: read-out: Activity
U-251 [11] = test: Growth inhibition of human U251 cells assessed as cell growth at 1 uM relative to untreated control; details: read-out: Activity
M14 [12] = test: Growth inhibition of human M14 cells assessed as cell growth at 1 uM relative to untreated control; details: read-out: Activity
UACC-62 [13] = test: Growth inhibition of human UACC62 cells assessed as cell growth at 1 uM relative to untreated control; details: read-out: Activity
OVCAR-8 = test: Growth inhibition of human OVCAR8 cells assessed as cell growth at 1 uM relative to untreated control; details: read-out: Activity
OVCAR-3 = test: Growth inhibition of human OVCAR-3 cells assessed as cell growth at 1 nM relative to untreated control; details: read-out: Activity
DU-145 = test: Growth inhibition of human DU145 cells assessed as cell growth at 1 nM relative to untreated control; details: read-out: Activity; method in brief: as §1
T47D [14] = test: Growth inhibition of human T47D cells assessed as cell growth at 1 nM relative to untreated control; details: read-out: Activity
786-0 [15] = test: Growth inhibition of human 786-0 cells assessed as cell growth at 1 uM relative to untreated control; details: read-out: Activity
MCF7 [16] = test: Growth inhibition of human MCF7 cells assessed as cell growth at 1 uM relative to untreated control; details: read-out: Activity
T47D [17] = test: Growth inhibition of human T47D cells assessed as cell growth at 1 uM relative to untreated control; details: read-out: Activity
MOLT-4 = test: Growth inhibition of human MOLT4 cells assessed as cell growth at 10 uM relative to untreated control; details: read-out: Activity
NCI-H522 [18] = test: Growth inhibition of human NCI-H522 cells assessed as cell growth at 10 uM relative to untreated control; details: read-out: Activity
HCC 2998 = test: Growth inhibition of human HCC2998 cells assessed as cell growth at 10 uM relative to untreated control; details: read-out: Activity; method in brief: as §1
HCT-116 = test: Growth inhibition of human HCT116 cells assessed as cell growth at 10 uM relative to untreated control; details: read-out: Activity; method in brief: as §1
MDA-MB-435 = test: Growth inhibition of human MDA-MB-435 cells assessed as cell growth at 10 uM relative to untreated control; details: read-out: Activity
SK-OV-3 = test: Growth inhibition of human SKOV3 cells assessed as cell growth at 10 uM relative to untreated control; details: read-out: Activity
[19] = Growth inhibition of human […] cells
HOP-92 [20] = test: Growth inhibition of human HOP92 cells; method in brief: as §1
SF-268 = test: Growth inhibition of human SF268 cells
U-251 [21] = test: Growth inhibition of human U251 cells
Malme-3M [22] = test: Growth inhibition of human MALME-3M cells
M14 [23] = test: Growth inhibition of human M14 cells
SK-MEL-2 = test: Growth inhibition of human SK-MEL-2 cells
SK-MEL-5 = test: Growth inhibition of human SK-MEL-5 cells
NCI/ADR-RES = test: Growth inhibition of human NCI/ADR-RES cells
786-0 [24] = test: Growth inhibition of human 786-0 cells
A498 = test: Growth inhibition of human A498 cells
HOP-62 = test: Growth inhibition of human HOP62 cells assessed as cell growth at 1 nM relative to untreated control; details: read-out: Activity; method in brief: as §1
HOP-92 [25] = test: Growth inhibition of human HOP92 cells assessed as cell growth at 1 nM relative to untreated control; details: read-out: Activity; method in brief: as §1
MDA-MB-231 = test: Growth inhibition of human MDA-MB-231 cells
SNB-75 = test: Growth inhibition of human SNB75 cells assessed as cell growth at 10 nM relative to untreated control; details: read-out: Activity
U-251 [26] = test: Growth inhibition of human U251 cells assessed as cell growth at 10 nM relative to untreated control; details: read-out: Activity
[27] = read-out: LC50 (the source's name)

COc1ccc2c(c1)[nH]c1c(C)c(OS(=O)(=O)c3cccc4c(N(C)C)cccc34)ccc12
growth at 0.01 µM (T47D [1]): 53%
growth at 0.1 µM (HOP-92 [2]): 91%
growth at 0.1 µM (NCI-H226): 85%
growth at 0.1 µM (NCI-H522 [3]): 100%
growth at 0.1 µM (COLO 205 [4]): 95%
growth at 0.1 µM (Malme-3M [5]): 85%
growth at 0.1 µM (SK-MEL-28): 75%
growth at 0.1 µM (UACC-62 [6]): 75%
growth at 0.1 µM (SN12C): 97%
growth at 0.1 µM (MCF7 [7]): 81%
growth at 0.1 µM [8]: 88%
growth at 1 µM (HOP-92 [9]): 49%
growth at 0.001 µM (COLO 205 [10]): 104%
growth at 0.001 µM (SW-620): 103%
growth at 0.001 µM (SF-539): 104%
growth at 0.001 µM (SNB-19): 97%
growth at 1 µM (U-251 [11]): 25%
growth at 1 µM (M14 [12]): 29%
growth at 1 µM (UACC-62 [13]): 28%
growth at 1 µM (OVCAR-8): 44%
growth at 0.001 µM (OVCAR-3): 100%
growth at 0.001 µM (DU-145): 113%
growth at 0.001 µM (T47D [14]): 95%
growth at 1 µM (786-0 [15]): 30%
growth at 1 µM (MCF7 [16]): 10%
growth at 1 µM (T47D [17]): 15%
growth at 10 µM (MOLT-4): 7%
growth at 10 µM (NCI-H522 [18]): 37%
growth at 10 µM (HCC 2998): -5%
growth at 10 µM (HCT-116): 5%
growth at 10 µM (MDA-MB-435): -1%
growth at 10 µM (SK-OV-3): 34%
GI50 [19]: 2.84 µM
TGI [19]: 24 µM
CC50 [19, 27]: > 100 µM
GI50 (HOP-92 [20]): 9.51 µM
TGI (HOP-92 [20]): 94.8 µM
CC50 (HOP-92 [20]; [27]): > 100 µM
GI50 (SF-268): 75.1 µM
TGI (SF-268): > 100 µM
CC50 (SF-268; [27]): > 100 µM
GI50 (U-251 [21]): 4.28 µM
TGI (U-251 [21]): > 100 µM
CC50 (U-251 [21]; [27]): > 100 µM
GI50 (Malme-3M [22]): 3.62 µM
TGI (Malme-3M [22]): > 100 µM
CC50 (Malme-3M [22]; [27]): > 100 µM
GI50 (M14 [23]): 50.2 µM
TGI (M14 [23]): > 100 µM
CC50 (M14 [23]; [27]): > 100 µM
GI50 (SK-MEL-2): 10 µM
TGI (SK-MEL-2): > 100 µM
CC50 (SK-MEL-2; [27]): > 100 µM
GI50 (SK-MEL-5): 2.73 µM
TGI (SK-MEL-5): 9.34 µM
CC50 (SK-MEL-5; [27]): > 100 µM
GI50 (NCI/ADR-RES): 4.63 µM
TGI (NCI/ADR-RES): > 100 µM
CC50 (NCI/ADR-RES; [27]): > 100 µM
GI50 (786-0 [24]): 5.42 µM
TGI (786-0 [24]): > 100 µM
CC50 (786-0 [24]; [27]): > 100 µM
GI50 (A498): 22.4 µM
TGI (A498): 60.2 µM
CC50 (A498; [27]): > 100 µM
growth at 0.001 µM (HOP-62): 101%
growth at 0.001 µM (HOP-92 [25]): 101%
GI50 (MDA-MB-231): 9.3 µM
TGI (MDA-MB-231): > 100 µM
CC50 (MDA-MB-231; [27]): > 100 µM
growth at 0.01 µM (SNB-75): 118%
growth at 0.01 µM (U-251 [26]): 98%
